The full list was thinned out, with hits kept by preference.
Insulin prom act – TRM-6 insulin promoter activation; TRM-6 cells, insulin promoter eGFP reporter, imaging; plate-scaled: unstimulated 0, stimulated control 100; 130,000 compounds, 0.81% hits; activation, % at 2 µM;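 active = activation at 2 µM above a set limit, confirmed on inspection of the cell images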;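 also: share of cells whose green reporter signal exceeds an intensity cutoff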
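Material: Human fetal islet-derived TRM-6 cells with tamoxifen-inducible insulin promoter–eGFP reporter | Medium: Low-glucose (5.5 mM) medium with tamoxifen | Probe or stimulus: Tamoxifen inducer, 0.75 µM, in seeding medium | Schedule: Tamoxifen pre-incubation 15 h overnight, then compound exposure 48 h at 37 °C | Detection: High-content imaging of fixed cells with Hoechst nuclear stain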
An asterisk follows results filed as active; [ ] = dose if it differs, or a comment.

SMILES | Insulin prom act
CC1(C)O[C@H]2OC([C@H](O)CON3C(=O)c4ccccc4C3=O)[C@H](O)[C@H]2O1 (some centres undefined) | 264*
COc1ccc(C(=O)Oc2cccc(/C=N/NC(N)=S)c2)cc1 | -10
Cc1occc1C(=O)Nc1cc(C(F)(F)F)ccc1Cl | 3
CCN(CC)CCn1c(=N)n(CC(O)c2ccco2)c2ccccc21 (centres undefined) | 508*
COc1ccc(S(=O)(=O)Nc2ccc(N(C)C(C)=O)cc2)cc1 | 103*
CC(C)(CCl)C(=O)Nc1ccc(C(F)(F)F)cc1 | -85
C/C(=N\n1cnnc1)c1ccc(C#N)cc1 | -8
OCCN(Cc1ccccc1)CC1CCCCC1 | -77
COc1cccc(N2C(=O)C3C(C2=O)C2C=CC3C23CC3)c1 (centres undefined) | 5
O=C(CSc1ccc(-c2ccco2)nn1)Nc1ccccc1 | -75
CCc1nnc(NC(=O)c2nc3nc(C)cc(C)n3n2)s1 | -5
O=C(CCOc1ccccc1F)N1CCN(c2ccccc2O)CC1 | 0
CCOC(=O)COn1c(=O)c(-c2ccc(OC)c(OC)c2)[n+]([O-])c2ccccc21 | 0
Cn1c(CCN2CCOCC2)nc2cc(NC(=O)c3cccs3)ccc21 | -8
COc1cc(OC)c(OC)cc1CNc1cc(C)ccc1OC | 9
COc1cc(S(=O)(=O)NCC2OCCc3ccccc32)ccc1-n1cnnn1 (centres undefined) | 3
COC(=O)C(C)Sc1nc(-c2ccc(OC)cc2)nc2c1c(=O)n(C)c(=O)n2C (centres undefined) | -10
CCN1C(=O)/C(=C\c2ccc3c(c2)OCO3)C(C(=O)OC)=C1C | 4
CC(=O)Nc1ccc(S(=O)(=O)NCc2csc(-c3cccnc3)n2)cc1 | -43
CSCC[C@H](NC(=O)CCn1nnc2ccccc2c1=O)C(=O)O | 150*
Cc1ccc(NC(=O)c2cc(NC(=O)c3ccccc3C(=O)O)ccc2N2CCCCC2)cc1 | 6
CCCCCCN1C=CC(=C/C=C(\C#N)C(=O)OCC)C=C1 | 133*
O=c1c2ccccc2nc(-c2ccco2)n1Cc1ccccc1 | 0
O=C(Nc1ccc(-n2cccc2)cc1)C1CC1 | 0
C=CCOc1c(Br)cc(/C=N/n2c(CC)n[nH]c2=S)cc1Br | 4
SMILES | Insulin prom act
CCc1ccc(S(=O)(=O)/N=C2/C=C(Sc3ncn[nH]3)C(=O)c3ccccc32)cc1 | 169
CCN(CC)S(=O)(=O)c1ccc(NS(=O)(=O)c2ccc(F)cc2)cc1 | -7
CC1=C(C(=O)OCc2ccccc2)C(c2ccccc2OC(F)F)NC(=O)N1 (centres undefined) | 300*
Cn1c(=N)n(CC(=O)O)c2ccccc21 | 0
CC1CCCN(CCCOc2ccc([N+](=O)[O-])cc2)C1 (centres undefined) | 8
CCC(C)/C(C)=N/NC(=O)c1ccc(CSc2nc3ccccc3s2)cc1 (centres undefined) | -100
O=C(NNc1cccc(Cl)n1)c1ccc(Cl)cc1Cl | 9
COc1cc(NC(=O)CSCC(=O)Nc2cccc(C(F)(F)F)c2)c(Cl)cc1Cl | -9
COC(=O)C1=C(C)Nc2nnnn2C1c1ccccc1Cl (centres undefined) | 8
CCOc1ccccc1C(=O)Nc1cnn(Cc2ccc(F)cc2)c1 | 7
Cc1cc(C)n2nc(N)c(N=Nc3cccc(Cl)c3)c2n1 | -62
CCn1c(Cc2ccccc2)nnc1SCC(=O)Nc1ccc2c(c1)OCCO2 | 6
CC(C)c1ccc(NC2(C#N)C(=O)Nc3ccccc32)cc1 (centres undefined) | 81*
Cn1cccc1C(=O)OCC(=O)c1cc2ccccc2o1 | 185*
O=C(O)c1cn(-c2ccccc2)c(=O)c2ccccc12 | -70
Cc1ccc(-c2nnn(CC(=O)N(c3ccccc3)C(C(=O)NC(C)(C)C)c3cccs3)n2)o1 (centres undefined) | 100
COc1cc(-c2nc(CN3CCN(CC(C)C)C(=O)[C@@H]3C)c(C)o2)ccc1F | 270*
FC(F)(F)c1cc(-c2ccccc2)nc(N2CCOCC2)n1 | -3
c1cncc(C(c2nnnn2C2CCCC2)N2CCN(Cc3ccc4c(c3)OCO4)CC2)c1 (centres undefined) | 119
CCCC(=O)NC(c1ccco1)c1cc([N+](=O)[O-])c2cccnc2c1O (centres undefined) | 7
CCOC(=O)CNC(=O)C(CC(C)C)NC(=O)C1CCCCC1 (centres undefined) | 3
Cc1ccccc1C(=O)N(Cc1nc2ccccc2c(=O)[nH]1)C1CCCC1 | 6
CCOC(=O)c1sc2nc(-c3cccnc3)ccc2c1N | -71
CCN1/C(=C/C=C/c2oc3ccc(-c4ccccc4)cc3[n+]2CC)Oc2ccc(-c3ccccc3)cc21 | 809*[fluoresces]

Compound activity (PubChem)
